Reference: ChEMBL document CHEMBL1139439, “Folate-synthesizing enzyme system as target for development of inhibitors and inhibitor combinations against Candida albicans-synthesis and biological activity of new 2,4-diaminopyrimidines and 4'-substituted 4-aminodiphenyl sulfones” (J Med Chem, 2004)
≈ marks a conversion by molar mass, not a printed value.

Tested on: not listed separately
Test: Inhibitory activity against dihydropteroic acid synthase (SYN) from Escherichia coli
Settings: read-out: I50

SMILES | IC50
Nc1ccc(S(=O)(=O)c2ccc(O)cc2)cc1 | 34.9 µM
NNC(=O)c1ccc(S(=O)(=O)c2ccc(N)cc2)cc1 | 155 µM

Tested on: not listed separately
Test: Inhibitory activity against dihydropteroic acid synthase (SYN) from Mycobacterium lufu (DDS sensitive)
Settings: read-out: I50

SMILES | IC50
Nc1ccc(S(=O)(=O)c2ccc(O)cc2)cc1 | 1.5 µM
NNC(=O)c1ccc(S(=O)(=O)c2ccc(N)cc2)cc1 | 12.7 µM

Tested on: Candida albicans
Test: Inhibitory effect on Candida albicans YEM15 CDR1CDR2up Strain
Format: functional
Settings: not given
How it was run: (§1)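 MICs were determined by serial dilution in RPMI medium. MIC is the lowest concentration giving culture turbidity ≤20% of the control culture.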

SMILES | MIC
Nc1ncc(OCc2cccc3ccccc23)c(N)n1 | > 64 µg/mL
COc1cc(OC)cc(N2C3CCC2CC(c2cnc(N)nc2N)C3)c1 (configuration not stated) | > 64 µg/mL
COc1cc(Cc2cnc(N)nc2N)ccc1OCCCCN1C(=O)c2ccccc2C1=O | > 64 µg/mL
COc1cc(Cc2cnc(N)nc2N)ccc1OCCNc1ccc(S(=O)(=O)c2ccc(N)cc2)cc1 | > 64 µg/mL
COc1ccc(Cc2cnc(N)nc2N)cc1OCCCCN1C(=O)c2ccccc2C1=O | > 64 µg/mL

Tested on: Candida albicans
Test: Inhibitory effect on Candida albicans YEM12 Strain
Format: functional
Settings: not given
How it was run: as §1

SMILES | MIC
Nc1ncc(OCc2cccc3ccccc23)c(N)n1 | 32 µg/mL (≈ 120 µM)
COc1cc(OC)cc(N2C3CCC2CC(c2cnc(N)nc2N)C3)c1 (configuration not stated) | 16 µg/mL (≈ 45 µM)
COc1cc(Cc2cnc(N)nc2N)ccc1OCCCCN1C(=O)c2ccccc2C1=O | > 64 µg/mL
COc1cc(Cc2cnc(N)nc2N)ccc1OCCNc1ccc(S(=O)(=O)c2ccc(N)cc2)cc1 | > 64 µg/mL
COc1ccc(Cc2cnc(N)nc2N)cc1OCCCCN1C(=O)c2ccccc2C1=O | > 64 µg/mL

Biological target: T1, Dihydrofolate reductase (Candida albicans, UniProt P22906)
T1 sequence (P22906 whole entry): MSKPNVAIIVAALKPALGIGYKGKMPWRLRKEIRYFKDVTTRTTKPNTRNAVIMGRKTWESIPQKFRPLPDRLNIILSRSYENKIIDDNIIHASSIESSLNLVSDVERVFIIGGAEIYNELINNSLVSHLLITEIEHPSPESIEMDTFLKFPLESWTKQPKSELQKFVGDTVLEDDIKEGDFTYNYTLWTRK
Test: Inhibitory activity against cell free dihydrofolate reductase (DHFR) from Candida albicans
Settings: read-out: I50

SMILES | IC50
Nc1ncc(OCc2cccc3ccccc23)c(N)n1 | 430 nM
COc1cc(OC)cc(N2C3CCC2CC(c2cnc(N)nc2N)C3)c1 (configuration not stated) | 26 nM
COc1cc(Cc2cnc(N)nc2N)ccc1OCCCCN1C(=O)c2ccccc2C1=O | 31 nM
COc1cc(Cc2cnc(N)nc2N)ccc1OCCNc1ccc(S(=O)(=O)c2ccc(N)cc2)cc1 | 340 nM
COc1ccc(Cc2cnc(N)nc2N)cc1OCCCCN1C(=O)c2ccccc2C1=O | 61 nM
Nc1ncc(NCc2ccccc2)c(N)n1 | 7940 nM

Tested on: Nakaseomyces glabratus
Test: Inhibitory effect on Candida glabrata YEM88 CgCDR1 CgCDR2up Strain
Format: functional
Settings: not given
How it was run: (§2)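 For C. glabrata strains, MICs were determined by serial dilution in RPMI medium and read after 48 h. MIC is the lowest concentration giving turbidity ≤20% of the control culture.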

SMILES | MIC
Nc1ncc(OCc2cccc3ccccc23)c(N)n1 | 64 µg/mL (≈ 240 µM)
COc1cc(OC)cc(N2C3CCC2CC(c2cnc(N)nc2N)C3)c1 (configuration not stated) | 32 µg/mL (≈ 90 µM)
COc1cc(Cc2cnc(N)nc2N)ccc1OCCCCN1C(=O)c2ccccc2C1=O | > 64 µg/mL
COc1cc(Cc2cnc(N)nc2N)ccc1OCCNc1ccc(S(=O)(=O)c2ccc(N)cc2)cc1 | > 64 µg/mL
COc1ccc(Cc2cnc(N)nc2N)cc1OCCCCN1C(=O)c2ccccc2C1=O | > 64 µg/mL

Tested on: Candida albicans
Test: Inhibitory effect on Candida albicans wild type YEM14 Strain
Format: functional
Settings: not given
How it was run: as §1

SMILES | MIC
Nc1ncc(OCc2cccc3ccccc23)c(N)n1 | > 64 µg/mL
COc1cc(OC)cc(N2C3CCC2CC(c2cnc(N)nc2N)C3)c1 (configuration not stated) | 64 µg/mL (≈ 180 µM)
COc1cc(Cc2cnc(N)nc2N)ccc1OCCCCN1C(=O)c2ccccc2C1=O | > 64 µg/mL
COc1cc(Cc2cnc(N)nc2N)ccc1OCCNc1ccc(S(=O)(=O)c2ccc(N)cc2)cc1 | > 64 µg/mL
COc1ccc(Cc2cnc(N)nc2N)cc1OCCCCN1C(=O)c2ccccc2C1=O | > 64 µg/mL

Tested on: not listed separately
Test: Inhibitory activity against dihydropteroic acid synthase (SYN) from Mycobacterium lufu (DDS resistant)
Settings: read-out: I50

SMILES | IC50
Nc1ccc(S(=O)(=O)c2ccc(O)cc2)cc1 | 1.61 µM
NNC(=O)c1ccc(S(=O)(=O)c2ccc(N)cc2)cc1 | 9.6 µM

Biological target: T2, Dihydropteroate synthetase, putative (Plasmodium berghei str. ANKA) (UniProt A0A113T0T6)
T2 sequence (whole entry): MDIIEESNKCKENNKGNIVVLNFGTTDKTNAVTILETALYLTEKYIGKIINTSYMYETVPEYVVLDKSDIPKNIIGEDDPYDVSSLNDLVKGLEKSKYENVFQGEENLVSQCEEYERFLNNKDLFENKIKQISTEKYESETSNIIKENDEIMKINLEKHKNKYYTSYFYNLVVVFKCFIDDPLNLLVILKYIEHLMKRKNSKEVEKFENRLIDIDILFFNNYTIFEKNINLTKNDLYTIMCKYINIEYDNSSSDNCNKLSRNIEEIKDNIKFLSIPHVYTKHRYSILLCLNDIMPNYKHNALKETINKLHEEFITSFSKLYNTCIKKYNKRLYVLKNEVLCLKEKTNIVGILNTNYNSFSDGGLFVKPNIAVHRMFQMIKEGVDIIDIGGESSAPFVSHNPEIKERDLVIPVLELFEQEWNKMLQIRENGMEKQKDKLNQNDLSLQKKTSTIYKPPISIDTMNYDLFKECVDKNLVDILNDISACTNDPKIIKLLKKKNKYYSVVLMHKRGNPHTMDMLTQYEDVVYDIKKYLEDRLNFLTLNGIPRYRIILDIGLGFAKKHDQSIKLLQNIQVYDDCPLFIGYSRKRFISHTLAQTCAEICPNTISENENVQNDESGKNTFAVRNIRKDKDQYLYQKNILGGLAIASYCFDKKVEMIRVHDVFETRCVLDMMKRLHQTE
Test: Inhibitory activity against dihydropteroic acid synthase (SYN) from Plasmodium berghei
Settings: not given

SMILES | I50
Nc1ccc(S(=O)(=O)c2ccc(O)cc2)cc1 | 32.2 µM
NNC(=O)c1ccc(S(=O)(=O)c2ccc(N)cc2)cc1 | 76.5 µM

Tested on: Candida albicans
Test: Inhibitory effect on Candida albicans YEM13 BENup Strain
Format: functional
Settings: not given
How it was run: as §1

SMILES | MIC
Nc1ncc(OCc2cccc3ccccc23)c(N)n1 | > 64 µg/mL
COc1cc(OC)cc(N2C3CCC2CC(c2cnc(N)nc2N)C3)c1 (configuration not stated) | > 64 µg/mL
COc1cc(Cc2cnc(N)nc2N)ccc1OCCCCN1C(=O)c2ccccc2C1=O | > 64 µg/mL
COc1cc(Cc2cnc(N)nc2N)ccc1OCCNc1ccc(S(=O)(=O)c2ccc(N)cc2)cc1 | > 64 µg/mL
COc1ccc(Cc2cnc(N)nc2N)cc1OCCCCN1C(=O)c2ccccc2C1=O | > 64 µg/mL

Tested on: Nakaseomyces glabratus
Test: Inhibitory effect on Candida glabrata YEM75 WT Strain
Format: functional
Settings: not given
How it was run: as §2

SMILES | MIC
Nc1ncc(OCc2cccc3ccccc23)c(N)n1 | 16 µg/mL (≈ 60.1 µM)
COc1cc(OC)cc(N2C3CCC2CC(c2cnc(N)nc2N)C3)c1 (configuration not stated) | 4 µg/mL (≈ 11.3 µM)
COc1cc(Cc2cnc(N)nc2N)ccc1OCCCCN1C(=O)c2ccccc2C1=O | > 64 µg/mL
COc1ccc(Cc2cnc(N)nc2N)cc1OCCCCN1C(=O)c2ccccc2C1=O | > 64 µg/mL

Tested on: Candida albicans
Test: Inhibitory effect on Candida albicans YEM27 quad deletion Strain
Format: functional
Settings: not given
How it was run: as §1

SMILES | MIC
Nc1ncc(OCc2cccc3ccccc23)c(N)n1 | 32 µg/mL (≈ 120 µM)
COc1cc(OC)cc(N2C3CCC2CC(c2cnc(N)nc2N)C3)c1 (configuration not stated) | 1 µg/mL (≈ 2.81 µM)
COc1cc(Cc2cnc(N)nc2N)ccc1OCCCCN1C(=O)c2ccccc2C1=O | > 64 µg/mL
COc1cc(Cc2cnc(N)nc2N)ccc1OCCNc1ccc(S(=O)(=O)c2ccc(N)cc2)cc1 | > 64 µg/mL
COc1ccc(Cc2cnc(N)nc2N)cc1OCCCCN1C(=O)c2ccccc2C1=O | > 64 µg/mL

Biological target: T3, Dihydrofolate reductase (Rattus norvegicus, UniProt Q920D2)
T3 sequence (Q920D2 whole entry): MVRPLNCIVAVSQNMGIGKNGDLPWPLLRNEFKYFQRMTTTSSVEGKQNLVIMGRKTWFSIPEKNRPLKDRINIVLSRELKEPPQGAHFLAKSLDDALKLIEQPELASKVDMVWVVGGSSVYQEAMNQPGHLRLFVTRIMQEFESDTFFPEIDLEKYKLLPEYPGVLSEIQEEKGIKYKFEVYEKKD
Test: (§3) Inhibitory activity against cell free dihydrofolate reductase (DHFR) from rat
Settings: read-out: I50
How it was run: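 Commercially sourced rat DHFR was preincubated 5 min at 25 °C with 0.1 mM NADPH and varying inhibitor in 0.1 M Tris, pH 7.24. The reaction was started with 0.03 mM dihydrofolate and followed as the fall in absorbance at 340 nm over time. I50 was taken as the inhibitor concentration halving reaction velocity, fitted by nonlinear regression.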

SMILES | IC50
COc1cc(OC)cc(N2C3CCC2CC(c2cnc(N)nc2N)C3)c1 (configuration not stated) | 84 nM

Biological target: T3, Dihydrofolate reductase
Test: as §3
Settings: read-out: I50

SMILES | IC50
Nc1ncc(OCc2cccc3ccccc23)c(N)n1 | 2630 nM
COc1cc(Cc2cnc(N)nc2N)ccc1OCCCCN1C(=O)c2ccccc2C1=O | 1810 nM
COc1cc(Cc2cnc(N)nc2N)ccc1OCCNc1ccc(S(=O)(=O)c2ccc(N)cc2)cc1 | 7230 nM
COc1ccc(Cc2cnc(N)nc2N)cc1OCCCCN1C(=O)c2ccccc2C1=O | 1760 nM
Nc1ncc(NCc2ccccc2)c(N)n1 | 58200 nM

Biological target: Dihydrofolate reductase (Mycobacterium lufu)
Test: Inhibitory activity against cell free dihydrofolate reductase (DHFR) from Mycobacterium lufu
Settings: not given

SMILES | I50
Nc1ncc(NCc2ccccc2)c(N)n1 | 105 uM l-1

Tested on: Nakaseomyces glabratus
Test: Inhibitory effect on Candida glabrata YEM216 pCDR1pCDR2pBEN YEM75 WT Strain
Format: functional
Settings: not given
How it was run: as §2

SMILES | MIC
Nc1ncc(OCc2cccc3ccccc23)c(N)n1 | 16 µg/mL (≈ 60.1 µM)
COc1cc(OC)cc(N2C3CCC2CC(c2cnc(N)nc2N)C3)c1 (configuration not stated) | 4 µg/mL (≈ 11.3 µM)
COc1cc(Cc2cnc(N)nc2N)ccc1OCCCCN1C(=O)c2ccccc2C1=O | > 64 µg/mL
COc1cc(Cc2cnc(N)nc2N)ccc1OCCNc1ccc(S(=O)(=O)c2ccc(N)cc2)cc1 | > 64 µg/mL
COc1ccc(Cc2cnc(N)nc2N)cc1OCCCCN1C(=O)c2ccccc2C1=O | > 64 µg/mL

Tested on: Candida albicans
Test: Inhibitory effect on Candida albicans wild type YEM30 Strain
Format: functional
Settings: not given
How it was run: as §1

SMILES | MIC
Nc1ncc(OCc2cccc3ccccc23)c(N)n1 | > 64 µg/mL
COc1cc(OC)cc(N2C3CCC2CC(c2cnc(N)nc2N)C3)c1 (configuration not stated) | 32 µg/mL (≈ 90 µM)
COc1cc(Cc2cnc(N)nc2N)ccc1OCCCCN1C(=O)c2ccccc2C1=O | > 64 µg/mL
COc1cc(Cc2cnc(N)nc2N)ccc1OCCNc1ccc(S(=O)(=O)c2ccc(N)cc2)cc1 | > 64 µg/mL
COc1ccc(Cc2cnc(N)nc2N)cc1OCCCCN1C(=O)c2ccccc2C1=O | > 64 µg/mL

Tested on: not listed separately
Test: Inhibitory activity against dihydropteroic acid synthase (SYN) from candida albicans
Settings: read-out: I50
How it was run: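 Partially purified SYN extract was prepared from C. albicans ATCC 11651 and incubated with sulfones at pH 8.4. Periodic samples were quenched with trichloroacetic acid, and folate formed was quantified by bioassay with folate-requiring Streptococcus faecium. I50 is the concentration giving a 50% decrease in dihydropteroic acid production versus the uninhibited control.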

SMILES | IC50
Nc1ccc(S(=O)(=O)c2ccc(O)cc2)cc1 | 2400 nM

Tested on: Nakaseomyces glabratus
Test: IInhibitory effect on Candida glabrata YEM75 WT Strain
Format: functional
Settings: not given
How it was run: as §2

SMILES | MIC
COc1cc(Cc2cnc(N)nc2N)ccc1OCCNc1ccc(S(=O)(=O)c2ccc(N)cc2)cc1 | > 64 µg/mL
